Consider 6 compounds from ChEMBL document CHEMBL4152356, “Amphipathic sulfonamidobenzamides mimicking small antimicrobial marine natural products; investigation of antibacterial and anti-biofilm activity against antibiotic resistant clinical isolates” (Bioorg Med Chem, 2018).

Data set [1] relates to Escherichia coli. Put plainly: Antibacterial activity against Escherichia coli ATCC 25922 after 48 hrs by microdilution method. The following applies: ATCC 25922, 48 h. In kind it is functional. In outline: (§1)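 Broth microdilution (CLSI M07-A9, modified) in Mueller-Hinton broth; inoculum about 2.5-3 × 10^4 cells/ml mixed 1:1 with serial compound dilutions. Stock solutions in up to 100% DMSO, final DMSO ≤1%. Incubated 35 °C for 48 h.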
A general note: Dilution methods test growth across graded concentrations, often in twofold steps.

Data set [2] deals with Pseudomonas aeruginosa. The data set is described as follows: Antibacterial activity against Pseudomonas aeruginosa PAO1 DSM 19880 ATCC 15692 after 48 hrs by microdilution method. In kind it is functional. The following applies: PAO1 DSM 19880 ATCC 15692, 48 h. In outline: as §1
Data set [3] relates to Corynebacterium glutamicum. The data set is described as follows: Antibacterial activity against Corynebacterium glutamicum ATCC 13032 after 48 hrs by microdilution method. In kind it is functional. The following applies: ATCC 13032, 48 h. In outline:
as §1

The test system of data set [4] is Staphylococcus epidermidis. The data set is described as follows: Antibacterial activity against methicillin resistant Staphylococcus epidermidis RP62A ATCC 35984/CCUG 31568 after 48 hrs by microdilution method. In kind it is functional. The following applies: RP62A ATCC 35984/CCUG 31568, 48 h. An outline of the steps:
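Broth microdilution (modified CLSI M07-A9) against the MRSE reference strain. Inoculum of about 2.5-3 × 10^4 cells/ml in Mueller-Hinton broth mixed 1:1 with serial compound dilutions; final DMSO ≤1%. Incubated 35 °C, 48 h.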

For data set [5], the system named is Escherichia coli. Put plainly: Antibacterial activity against Escherichia coli clinical isolates after 24 hrs by microdilution method. In kind it is functional. In outline: (§2)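 Clinical isolate screen by broth microdilution with about 1-1.2 × 10^6 cells/ml and 24 h incubation. MIC is the lowest concentration with no growth. For isolate collections, MIC90 is the MIC inhibiting ≥90% of isolates. Multidrug resistance was defined as resistance to at least […] antimicrobial class.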

Another data set concerns Bacillus subtilis. The data set is described as follows: Antibacterial activity against Bacillus subtilis 168 ATCC 23857 after 48 hrs by microdilution method. In kind it is functional. The following applies: subsp. subtilis str. 168 ATCC 23857, 48 h. In outline:
as §1

In data set [6] the test system is Pseudomonas aeruginosa. Put plainly: Antibacterial activity against Pseudomonas aeruginosa clinical isolates after 24 hrs by microdilution method. It is filed as functional. In outline: as §2
Data set [7] relates to Staphylococcus aureus. The data set is described as follows: Antibacterial activity against Staphylococcus aureus clinical isolates after 24 hrs by microdilution method. In kind it is functional. In outline:
as §2

Another data set relates to Erythrocyte. Put plainly: Hemolytic activity against human RBC measured after 1 hr. In kind it is cell-based. In outline:
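Washed human RBCs from a healthy donor (heparinized) at 10% in PBS pH 7.4, mixed 9:1 with serial compound dilutions, 37 °C for 1 h. Baseline set by 0.5% DMSO in 50% PBS, 100% lysis by 0.05% Triton X-100. EC50 is the concentration giving 50% lysis.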

The nature of data set [8]: Selectivity index, ratio of EC50 for human RBC to MIC for methicillin resistant Staphylococcus epidermidis RP62A ATCC 35984/CCUG 31568. It is filed as toxicity. The following applies: human red blood cells (RBC), read-out: Selectivity Index. In outline:
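SI = hemolytic EC50 / MRSE MIC. Hemolysis: washed human RBCs (heparinized blood, healthy adult donor) at 10% in PBS pH 7.4, mixed 9:1 with serial compound dilutions, 37 °C for 1 h. 0.05% Triton X-100 set 100% lysis, 0.5% DMSO set baseline. MIC from MHB microdilution, 35 °C, […].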

In another data set the test system is MRC5. The data set is described as follows: Cytotoxicity against human MRC5 cells after 72 hrs by MTS assay. It is filed as cell-based. The following applies: MRC5, 72 h. In outline: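 MRC-5 lung fibroblasts in DMEM with 10% FBS, 37 °C, 5% CO2; seeded at 4000 cells/well, adhered 24 h, medium replaced. Two-fold dilutions up to 100 µg/ml for 72 h, then MTS for 1 h and absorbance at 485 nm. Controls were 1% DMSO (negative) and 0.5% Triton X-100 (positive). EC50 is the concentration giving 50% inhibition of survival.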

In data set [9] the test system is Staphylococcus epidermidis. The data set is described as follows: Antibiofilm activity against Staphylococcus epidermidis RP62A ATCC 35984/CCUG 31568 incubated for 24 +/- 2 hrs by crystal violet staining based assay. In kind it is functional. In outline: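 Mature S. epidermidis RP62A biofilms: filtered overnight TSB culture adjusted to 2 McFarland, diluted in TSB with 1% glucose to about 6 × 10^6 CFU/ml, grown 24 ± 2 h at 37 °C static, then PBS-washed. Compounds in 50% TSBglu added for 24 ± 2 h at 37 °C. Biomass given as % of untreated control; ≥90% eradication threshold. Compounds tested at 2x, 5x and 10x MIC, 4-8 parallels on 2-3 plates, highest and lowest values excluded.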

Data set [10] relates to Staphylococcus aureus. The data set is described as follows: Antibacterial activity against Staphylococcus aureus ATCC 9144 after 48 hrs by microdilution method. In kind it is functional. The following applies: ATCC 9144, 48 h. An outline of the steps:
as §1

The next data set has as its system Enterococcus sp. The data set is described as follows: Antibacterial activity against Enterococcus sp. clinical isolates after 24 hrs by microdilution method. In kind it is functional. In outline:
as §2

The next data set concerns Klebsiella pneumoniae. Put plainly: Antibacterial activity against Klebsiella pneumoniae clinical isolates after 24 hrs by microdilution method. In kind it is functional. In outline:
as §2

Regarding `CC(C)(C)c1cc(C(C)(C)C)cc(S(=O)(=O)Nc2ccc(CC(=O)NCCNC(=N)N)cc2)c1.Cl`, the MIC with Escherichia coli [1] came out at 64 µg/mL; in the data set with Pseudomonas aeruginosa [2] it was 64 µg/mL; in [3], 8 µg/mL; in [4] it was 8 µg/mL; against Escherichia coli [5], 64 µg/mL; against Bacillus subtilis, 8 µg/mL. Moreover, the MIC in the data set with Pseudomonas aeruginosa [6] amounted to 64 µg/mL; with Staphylococcus aureus [7], 16 µg/mL; in the data set with Staphylococcus aureus [10], 16 µg/mL; in the data set on Enterococcus sp., 32 µg/mL; in the data set on Klebsiella pneumoniae, 128 µg/mL. Moreover, the figures for the EC50 with Erythrocyte and in the data set with MRC5 were 101 µg/mL and 55 µg/mL, respectively. Further, the selectivity ratio in data set [8] came out at 13. For the same compound, in data set [9], the “MBIC=>90” value turned out to be 40 µg/mL.

`Cl.N=C(N)NCCNC(=O)c1ccc(NS(=O)(=O)c2ccc3ccccc3c2)cc1`: the MIC with Escherichia coli [1] is above 128 µg/mL; against Pseudomonas aeruginosa [2], above 128 µg/mL; in data set [3] it was 32 µg/mL; in [4] it was 32 µg/mL; in the data set with Escherichia coli [5], above 128 µg/mL; in the data set on Bacillus subtilis, 64 µg/mL. The minimal inhibitory concentration (MIC) against Pseudomonas aeruginosa [6] was above 128 µg/mL; against Staphylococcus aureus [7], 128 µg/mL; with Staphylococcus aureus [10], 64 µg/mL; with Enterococcus sp., above 128 µg/mL; in the data set with Klebsiella pneumoniae it was above 128 µg/mL. Moreover, the EC50 in the data set on Erythrocyte is above 128 µg/mL; in the data set with MRC5, above 100 µg/mL. In [8], the selectivity ratio is above 4. Further, the “MBIC=>90” value in data set [9] was 160 µg/mL.

In the case of `CN(c1ccc(C(=O)NCCNC(=N)N)cc1)S(=O)(=O)c1cc(C(C)(C)C)cc(C(C)(C)C)c1.Cl`, the MIC in the data set on Escherichia coli [1] was 32 µg/mL; against Pseudomonas aeruginosa [2], 16 µg/mL; in data set [3] it was 2 µg/mL; in [4], 4 µg/mL; against Escherichia coli [5], 32 µg/mL; in the data set on Bacillus subtilis, 4 µg/mL. In addition, the MIC in the data set on Pseudomonas aeruginosa [6] came to 16 µg/mL; against Staphylococcus aureus [7], 4 µg/mL; against Staphylococcus aureus [10] it was 4 µg/mL; in the data set with Enterococcus sp., 32 µg/mL; against Klebsiella pneumoniae, 64 µg/mL. Further, the EC50 with Erythrocyte was 45 µg/mL; in the data set with MRC5, 36 µg/mL. Further, the selectivity ratio in data set [8] is 11. The “MBIC=>90” value in data set [9] turned out to be 40 µg/mL.

Turning to `CC(C)(C)c1cc(C(C)(C)C)cc(S(=O)(=O)NCCCCNC(=N)N)c1.Cl`, the MIC against Escherichia coli [1] worked out at 64 µg/mL; against Pseudomonas aeruginosa [2], 64 µg/mL; in data set [3], 4 µg/mL; in [4], 8 µg/mL; in the data set on Escherichia coli [5] it was 128 µg/mL; against Bacillus subtilis, 16 µg/mL. In addition, the MIC in the data set on Pseudomonas aeruginosa [6] came to 64 µg/mL; against Staphylococcus aureus [7] it was 16 µg/mL; against Staphylococcus aureus [10], 8 µg/mL; in the data set on Enterococcus sp. it was 32 µg/mL; against Klebsiella pneumoniae it was 128 µg/mL. The EC50 was 110 µg/mL with Erythrocyte and 42 µg/mL in the data set with MRC5. For the same compound, the selectivity ratio in data set [8] amounted to 14. For the same compound, in data set [9], the “MBIC=>90” value is 40 µg/mL.

Take `CC(C)(C)c1cc(C(C)(C)C)cc(S(=O)(=O)NCc2ccc(C(=O)NCCNC(=N)N)cc2)c1.Cl`: the MIC in the data set on Escherichia coli [1] worked out at 32 µg/mL; with Pseudomonas aeruginosa [2], 32 µg/mL; in [3], 4 µg/mL; in data set [4], 8 µg/mL; in the data set on Escherichia coli [5] it was 128 µg/mL; in the data set with Bacillus subtilis, 8 µg/mL. In addition, the minimal inhibitory concentration (MIC) with Pseudomonas aeruginosa [6] came to 64 µg/mL; in the data set on Staphylococcus aureus [7], 16 µg/mL; in the data set with Staphylococcus aureus [10] it was 16 µg/mL; against Enterococcus sp., 64 µg/mL; with Klebsiella pneumoniae it was 128 µg/mL. The figures for the EC50 in the data set on Erythrocyte and with MRC5 were 113 µg/mL and above 100 µg/mL, respectively. Moreover, the selectivity ratio in data set [8] turned out to be 14. Moreover, the “MBIC=>90” value in data set [9] was determined as 80 µg/mL.

`CC(C)(C)c1cc(C(C)(C)C)cc(S(=O)(=O)Nc2cccc(C(=O)NCCNC(=N)N)c2)c1.Cl`: the MIC was 32 µg/mL against Escherichia coli [1]; 32 µg/mL against Pseudomonas aeruginosa [2]; 4 µg/mL in [3]; 8 µg/mL in data set [4]; 64 µg/mL in the data set on Escherichia coli [5]; 8 µg/mL against Bacillus subtilis. The MIC was found to be 64 µg/mL in the data set on Pseudomonas aeruginosa [6]; 8 µg/mL against Staphylococcus aureus [7]; 8 µg/mL in the data set on Staphylococcus aureus [10]; 32 µg/mL in the data set with Enterococcus sp.; 128 µg/mL in the data set with Klebsiella pneumoniae. Also, the EC50 in the data set with Erythrocyte is 92 µg/mL; in the data set on MRC5 it was above 100 µg/mL. In addition, in data set [8], the selectivity ratio was 12. Further, the “MBIC=>90” value in data set [9] is 40 µg/mL.

The term MIC denotes the lowest concentration found to suppress growth. Lower therefore signals a more susceptible organism. The term EC50 denotes the concentration giving half of the maximal effect.
